Experimental data: ChEMBL document CHEMBL2380254, “Optimization of tocotrienols as antiproliferative and antimigratory leads” (Eur J Med Chem, 2013)

What was measured:
Type in all cases: functional
[1] = test system: M14; assay: Growth inhibition of human M14 cells assessed as cell growth at 10 uM after 48 hrs by sulforhodamine B assay; details: M14, 48 h, read-out: Activity
Summary of the method: (§1)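 NCI-60 single-dose screen at 10 µM: cells in RPMI 1640 with 5% FBS, preincubated 24 h, then exposed 48 h at 37 °C. TCA fixation (16% final for suspension cells), SRB staining, absorbance 515 nm. Percent growth relative to time-zero and untreated control plates; negative values indicate cell kill.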

[2] = test system: MCF7; assay: Growth inhibition of human MCF7 cells assessed as cell growth at 10 uM after 48 hrs by sulforhodamine B assay; details: MCF7, 48 h, read-out: Activity
Summary of the method: (§2)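 Single-dose NCI-60 screen: adherent cells in RPMI 1640 with 5% FBS were exposed to 10 µM for 48 h at 37 °C after a 24 h preincubation. They were fixed in situ with cold TCA (10% final), stained with 0.4% SRB in 1% acetic acid, solubilized in 10 mM Tris base, and read at 515 nm. Percent growth was taken relative to time-zero and control plates.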

[3] = test system: Malme-3M; assay: Growth inhibition of human MALME-3M cells after 48 hrs by sulforhodamine B assay
Summary of the method: (§3)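 NCI-60 panel cells grown in RPMI 1640 with 5% FBS and 2 mM L-glutamine, seeded at 5000–40,000 cells/well and preincubated 24 h. Five 10-fold dilutions (0.001–100 µM) from DMSO stocks were added for 48 h at 37 °C. Adherent cells were fixed with cold TCA (10% final) for 60 min at 4 °C, stained with 0.4% SRB, and read at 515 nm. GI50 was set where 100×(T−T0)/(C−T0)=50.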

[4] = test system: SNB-19; assay: Growth inhibition of human SNB19 cells assessed as cell growth at 10 uM after 48 hrs by sulforhodamine B assay; details: SNB-19, 48 h, read-out: Activity
Summary of the method: (§4)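 Single-dose NCI-60 test at 10 µM. Cells were grown in RPMI 1640 with 5% FBS and 2 mM L-glutamine, preincubated 24 h, with T0 plates TCA-fixed. Exposure was 48 h at 37 °C, 5% CO2. Cells were fixed with cold TCA (final 10%, 4 °C, 60 min), stained with SRB and read at 515 nm. Percent growth was taken relative to T0 and untreated control; negative values denote cell kill.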

[5] = test system: SK-OV-3; assay: Growth inhibition of human SKOV3 cells after 48 hrs by sulforhodamine B assay; details: SK-OV-3, 48 h
Summary of the method: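 NCI-60 five-dose screen. Cells were grown in RPMI 1640 with 5% FBS and 2 mM L-glutamine, plated at 5000–40,000 cells/well and incubated 24 h before dosing, with T0 plates TCA-fixed. DMSO stocks were diluted to doses of […] and exposed 48 h at 37 °C, 5% CO2. Cells were fixed with cold TCA (final 10%, 60 min, 4 °C), stained with 0.4% SRB in 1% acetic acid for 10 min, solubilized in 10 mM trizma base and read at 515 nm. GI50 is where 100×(T−T0)/(C−T0)=50.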

[6] = test system: A549; assay: Growth inhibition of human A549/ATCC cells after 48 hrs by sulforhodamine B assay; details: A549, 48 h
Summary of the method: (§5)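 NCI-60 screen: cells in RPMI 1640 with 5% FBS and 2 mM glutamine, 5000–40,000 cells/well, preincubated 24 h. Five concentrations (10-fold dilutions; 100 to 0.001 µM) applied for 48 h at 37 °C. TCA fixation, SRB stain, absorbance at 515 nm. Time-zero plates included; GI50 where 100×(T−T0)/(C−T0)=50.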

[7] = test system: HL-60(TB); assay: Growth inhibition of human HL-60(TB) cells after 48 hrs by sulforhodamine B assay; details: HL-60, 48 h
Summary of the method: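 HL-60(TB) cells (suspension) grown in RPMI 1640 with 5% FBS and 2 mM L-glutamine. They were plated and preincubated for 24 h, with T0 plates fixed at that point. Drug was given at five 10-fold dilutions for 48 h at 37 °C. Settled cells were fixed with TCA (16% final), stained with 0.4% SRB in 1% acetic acid and read at 515 nm. GI50 was taken where 100×(T−T0)/(C−T0)=50.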

[8] = test system: SK-MEL-2; assay: Growth inhibition of human SK-MEL-2 cells after 48 hrs by sulforhodamine B assay; details: SK-MEL-2, 48 h; summary of the method: as §3
[9] = test system: DU-145; assay: Growth inhibition of human DU145 cells after 48 hrs by sulforhodamine B assay; details: DU-145, 48 h; summary of the method: as §5
[10] = test system: OVCAR-4; assay: Growth inhibition of human OVCAR4 cells assessed as cell growth at 10 uM after 48 hrs by sulforhodamine B assay; details: OVCAR-4, 48 h, read-out: Activity; summary of the method: as §2
[11] = test system: OVCAR-5; assay: Growth inhibition of human OVCAR5 cells after 48 hrs by sulforhodamine B assay; details: OVCAR-5, 48 h; summary of the method: as §3
[12] = Growth inhibition of human HCC2998 cells after 48 hrs by sulforhodamine B assay; details: HCC 2998, 48 h; summary of the method: as §5
[13] = test system: HCT-15; assay: Growth inhibition of human HCT15 cells assessed as cell growth at 10 uM after 48 hrs by sulforhodamine B assay; details: HCT-15, 48 h, read-out: Activity; summary of the method: as §1
[14] = Growth inhibition of human NCI-ADR-RES cells assessed as cell growth at 10 uM after 48 hrs by sulforhodamine B assay; details: read-out: Activity; summary of the method: as §2
[15] = test system: SR; assay: Growth inhibition of human SR cells assessed as cell growth at 10 uM after 48 hrs by sulforhodamine B assay; details: read-out: Activity
Summary of the method: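 Suspension line in RPMI 1640 with 5% FBS, single 10 µM dose for 48 h. Settled cells were fixed with TCA (final 16%), then SRB-stained and read at 515 nm. Percent growth was taken versus T0 and control; negative values denote cytotoxicity.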

[16] = test system: T47D; assay: Growth inhibition of human T47D cells assessed as cell growth at 10 uM after 48 hrs by sulforhodamine B assay; details: read-out: Activity; summary of the method: as §4
[17] = test system: NCI-H23; assay: Growth inhibition of human NCI-H23 cells after 48 hrs by sulforhodamine B assay; details: NCI-H23, 48 h; summary of the method: as §3
[18] = Growth inhibition of human NCI-ADR-RES cells after 48 hrs by sulforhodamine B assay; summary of the method: as §3
[19] = test system: OVCAR-5; assay: Growth inhibition of human OVCAR5 cells assessed as cell growth at 10 uM after 48 hrs by sulforhodamine B assay; details: OVCAR-5, 48 h, read-out: Activity; summary of the method: as §2
[20] = test system: HT-29; assay: Growth inhibition of human HT-29 cells assessed as cell growth at 10 uM after 48 hrs by sulforhodamine B assay; details: HT-29, 48 h, read-out: Activity; summary of the method: as §1
[21] = test system: NCI-H460; assay: Growth inhibition of human NCI-H460 cells assessed as cell growth at 10 uM after 48 hrs by sulforhodamine B assay; details: NCI-H460, 48 h, read-out: Activity; summary of the method: as §2
[22] = test system: MDA-MB-435; assay: Growth inhibition of human MDA-MB-435 cells assessed as cell growth at 10 uM after 48 hrs by sulforhodamine B assay; details: MDA-MB-435, 48 h, read-out: Activity; summary of the method: as §2
[23] = Growth inhibition of human EKVX cells after 48 hrs by sulforhodamine B assay; summary of the method: as §5
[24] = Growth inhibition of human Hs 578T cells after 48 hrs by sulforhodamine B assay; summary of the method: as §5

SMILES	growth at 10 µM [1] [%]	growth at 10 µM [2] [%]	GI50 [3] [nM]	growth at 10 µM [4] [%]	GI50 [5] [nM]	GI50 [6] [nM]	GI50 [7] [nM]	GI50 [8] [nM]	GI50 [9] [nM]	growth at 10 µM [10] [%]	GI50 [11] [nM]	GI50 [12] [nM]	growth at 10 µM [13] [%]	growth at 10 µM [14] [%]	growth at 10 µM [15] [%]	growth at 10 µM [16] [%]	GI50 [17] [nM]	GI50 [18] [nM]	growth at 10 µM [19] [%]	growth at 10 µM [20] [%]	further results
CC(C)=CCC/C(C)=C/CC/C(C)=C/CC[C@]1(C)CCc2c3c(c(C)c(C)c2O1)OCN(CCCCCCCCO)C3	-24	4.37	3140	73.6	2630	2500	3440	3010	2980	57.9	2830	2730	75.3	66.6	-37.8	56.1	3160	5500	72.8	31.1	growth at 10 µM [21]: 9.26%; growth at 10 µM [22]: -21.4%; GI50 [23]: 3040 nM; GI50 [24]: 2610 nM
CC(C)=CCC/C(C)=C/CC/C(C)=C/CC[C@]1(C)CCc2c3c(cc(C)c2O1)OCN(CCCO)C3	15.1	-94.2	2100	4.52	1980	1890	2190	2270	1900	-46.5	1770	1740	0.85	-26.4	-32.1	-22.1	1880	1960	40.4	-76.7	growth at 10 µM [21]: -75.1%; growth at 10 µM [22]: -24%; GI50 [23]: 5110 nM; GI50 [24]: 2030 nM
COc1ccc(CCN2COc3cc(C)c4c(c3C2)CC[C@@](C)(CC/C=C(\C)CC/C=C(\C)CCC=C(C)C)O4)cc1OC	-19.5	-65.7	2030	80.5	1900	1900	1900	2630	1940	40.1	1860	1480	57.4	49.1	4.1	31.2	1850	2020	42.7	0.54	growth at 10 µM [21]: -68.2%; growth at 10 µM [22]: -51.1%; GI50 [23]: 2690 nM; GI50 [24]: 2300 nM
CC(C)=CCC/C(C)=C/CC/C(C)=C/CC[C@]1(C)CCc2c3c(cc(C)c2O1)OCN(CCCCCCCCO)C3	-94.7	-93.3	7150	-74.6	2240	616	1030	5590	1080	-98.9	2730	583	-10.9	18.7	-53.3	-67	4400	3370	-70.8	-77.2	growth at 10 µM [21]: 0.55%; growth at 10 µM [22]: -76.2%; GI50 [23]: 2980 nM; GI50 [24]: 938 nM
